Test results: ChEMBL document CHEMBL1629563, “Pharmacokinetic and safety evaluation of BILR 355, a second-generation nonnucleoside reverse transcriptase inhibitor, in healthy volunteers” (Antimicrob Agents Chemother, 2008)

Tests used:
[1] = system: Homo sapiens; assay: Toxicity in healthy human assessed as occurrence of nausea at 100 mg, po administered as single dose relative to control; assay type: organism-based; conditions: in vivo
[2] = system: Homo sapiens; assay: Toxicity in healthy human assessed as occurrence of maculopapular rash at 100 mg, po administered as single dose relative to control; assay type: organism-based; conditions: in vivo
[3] = system: Homo sapiens; assay: Toxicity in healthy human assessed as occurrence of flatulence at 1 mg, po administered as single dose relative to control; assay type: organism-based; conditions: in vivo
[4] = system: Homo sapiens; assay: Toxicity in healthy human assessed as occurrence of flatulence at 12.5 mg, po administered as single dose relative to control; assay type: organism-based; conditions: in vivo
[5] = system: Homo sapiens; assay: Toxicity in healthy human assessed as occurrence of palpitations at 12.5 mg, po administered as single dose relative to control; assay type: organism-based; conditions: in vivo
[6] = system: Homo sapiens; assay: Toxicity in healthy human assessed as occurrence of palpitations at 75 mg, po administered as single dose relative to control; assay type: organism-based; conditions: in vivo
[7] = system: Homo sapiens; assay: Toxicity in healthy human assessed as occurrence of palpitations at 100 mg, po administered as single dose relative to control; assay type: organism-based; conditions: in vivo
[8] = Half life in healthy human at 87.5 mg, po administered as single dose coadministered with 100 mg of ritonavir; assay type: ADME, organism-based; conditions: in vivo
[9] = Half life in high fat fed healthy human at 50 mg, po administered as single dose coadministered with 100 mg of ritonavir; assay type: ADME, organism-based; conditions: in vivo
[10] = Apparent oral clearance in healthy human at 25 mg, po administered as single dose coadministered with 100 mg of ritonavir; assay type: ADME, organism-based; conditions: in vivo
In short: (§1)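 Healthy male volunteers, fasted. Ritonavir 100 mg given 10 h before and again together with single oral BILR 355 in PEG solution. EDTA plasma sampled predose to 144 h. LC-MS/MS assay after protein precipitation. Noncompartmental analysis, AUC by linear up/log down trapezoidal rule; Vss = CL/F·(MRTp.o. − 1/Ka).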

[11] = Apparent oral clearance in healthy human at 37.5 mg, po administered as single dose coadministered with 100 mg of ritonavir; assay type: ADME, organism-based; conditions: in vivo; in short: as §1
[12] = Mean residence time in healthy human at 75 mg, po administered as single dose coadministered with 100 mg of ritonavir; assay type: ADME, organism-based; conditions: in vivo
[13] = Mean residence time in healthy human at 87.5 mg, po administered as single dose coadministered with 100 mg of ritonavir; assay type: ADME, organism-based; conditions: in vivo
[14] = Apparent volume of distribution at steady state in healthy human at 37.5 mg, po administered as single dose coadministered with 100 mg of ritonavir; assay type: ADME, organism-based; conditions: in vivo, read-out: Vss/F
In short: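 Healthy male volunteers, fasted overnight, got one oral dose of BILR 355 in PEG solution with 200 ml water. Ritonavir 100 mg was given 10 h before and again with the dose. Plasma was sampled (EDTA) from predose to 144 h and assayed by validated LC-MS/MS. Cmax and Vz/F came from noncompartmental analysis. Vss/F = CL/F·(MRTp.o. − 1/Ka), with Ka from compartmental modelling.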

[15] = Renal clearance in high fat fed healthy human at 50 mg, po administered as single dose coadministered with 100 mg of ritonavir by high-pressure liquid chromatography-tandem mass spectrometry/mass spectrometry method; assay type: ADME, organism-based, Kidney; conditions: in vivo, read-out: CL_renal (converted)
[16] = Drug excretion in healthy human urine assessed as unchanged drug at 12.5 mg, po administered as single dose coadministered with 100 mg of ritonavir by high-pressure liquid chromatography-tandem mass spectrometry/mass spectrometry method; assay type: ADME, organism-based; conditions: read-out: Drug uptake
In short: (§2)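 Ritonavir 100 mg was given 10 h before and with one oral dose of BILR 355 in PEG solution. Urine was collected by weight as predose blank, then 0-6, 6-24 and 24-72 h, stored at −20°C and assayed by LC-MS/MS. fe = unchanged drug excreted (Ae) as a percentage of dose. Line 50: high-fat breakfast 30 min before dosing.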

[17] = Drug excretion in healthy human urine assessed as unchanged drug at 25 mg, po administered as single dose coadministered with 100 mg of ritonavir by high-pressure liquid chromatography-tandem mass spectrometry/mass spectrometry method; assay type: ADME, organism-based; conditions: read-out: Drug uptake; in short: as §2
[18] = Drug excretion in healthy human urine assessed as unchanged drug in high fat fed healthy human at 50 mg, po administered as single dose coadministered with 100 mg of ritonavir by high-pressure liquid chromatography-tandem mass spectrometry/mass spectrometry method; assay type: ADME, organism-based; conditions: read-out: Drug uptake; in short: as §2
[19] = system: Homo sapiens; assay: Toxicity in healthy human assessed as occurrence of aphthous stomatitis at 100 mg, po administered as single dose; assay type: organism-based; conditions: in vivo
[20] = system: Homo sapiens; assay: Toxicity in healthy human assessed as occurrence of fatigue at 25 mg, po administered as single dose coadministered with 100 mg of ritonavir; assay type: organism-based; conditions: in vivo
[21] = system: Homo sapiens; assay: Toxicity in healthy human assessed as occurrence of maculopapular rash at 37.5 mg, po administered as single dose coadministered with 100 mg of ritonavir; assay type: organism-based; conditions: in vivo
[22] = AUC (0 to infinity) in healthy human at 5 mg, po administered as single dose; assay type: ADME, organism-based; parameters: dose 5 mg, route oral, time infinity; conditions: plasma
In short: (§3)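 Healthy male volunteers, six active plus two placebo per dose group, single oral dose in PEG solution with 200 ml water after overnight fast; breakfast 60 to 90 min post-dose. EDTA plasma sampled predose to 144 h. Assayed by validated LC-MS/MS after protein precipitation. Noncompartmental analysis, AUC by linear up/log down trapezoidal rule; Vss = CL/F·(MRTp.o. − 1/Ka).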

[23] = AUC (0 to last) in healthy human at 75 mg, po administered as single dose; assay type: ADME, organism-based; parameters: dose 75 mg, time 0 - last, route oral; conditions: plasma; in short: as §3
[24] = system: Homo sapiens; assay: Ratio of half life in human at 75 mg, po in presence of 100 mg of ritonavir to half life in human at 75 mg, po; assay type: ADME, organism-based; conditions: in vivo
[25] = Apparent oral clearance in healthy human at 100 mg, po administered as single dose; assay type: ADME, organism-based; conditions: in vivo; in short: as §3
[26] = Mean residence time in healthy human at 50 mg, po administered as single dose; assay type: ADME, organism-based; conditions: in vivo
[27] = Apparent volume of distribution at steady state in healthy human at 5 mg, po administered as single dose; assay type: ADME, organism-based; conditions: in vivo, read-out: Vss/F
In short: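 Single fasting oral dose of BILR 355 in PEG solution with 200 ml tap water, given to healthy males. Standard breakfast came 60-90 min after the dose. EDTA plasma was sampled predose to 144 h, stored below −18°C and assayed by LC-MS/MS after protein precipitation. Noncompartmental analysis gave Vz/F. Vss/F = CL/F·(MRTp.o. − 1/Ka), with Ka from compartmental modelling.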

[28] = Apparent volume of distribution at steady state in healthy human at 12.5 mg, po administered as single dose; assay type: ADME, organism-based; conditions: in vivo, read-out: Vss/F; in short: as §3
[29] = Apparent volume of distribution at steady state in healthy human at 25 mg, po administered as single dose; assay type: ADME, organism-based; conditions: in vivo, read-out: Vss/F; in short: as §3
[30] = Drug excretion in healthy human urine assessed as unchanged drug at 5 mg, po administered as single dose by high-pressure liquid chromatography-tandem mass spectrometry/mass spectrometry method; assay type: ADME, organism-based; conditions: read-out: Drug uptake
In short: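 Urine was collected by weight after one oral dose of BILR 355 in PEG solution in fasted healthy males. Intervals were predose blank, 0-6, 6-24 and 24-72 h, with the bladder voided before each. Aliquots were stored at −20°C and assayed by LC-MS/MS. fe = amount of unchanged drug excreted (Ae) as a percentage of the administered dose.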

[31] = system: Homo sapiens; assay: Toxicity in healthy human assessed as occurrence of headache at 12.5 mg, po administered as single dose relative to control; assay type: organism-based; conditions: in vivo

Q: With `CCN1c2ncc(CCOc3cc[n+]([O-])c4ccccc34)cc2C(=O)N(C)c2cccnc21` [BILR 355] as the molecule, how does the Activity [1] read?
A: 0%

Q: What about the Activity [2] of the same molecule?
A: 0%

Q: What about the Activity [3] of the same molecule?
A: 0%

Q: What about the Activity [4] of the same molecule?
A: 0%

Q: And the Activity [5]?
A: 0%

Q: And the Activity [6]?
A: 16.7%

Q: What about the Activity [7] of the same molecule?
A: 0%

Q: What about the half-life [8] of the same molecule?
A: 9.61 h

Q: What about the half-life [9] of the same molecule?
A: 11 h

Q: What about the CL/F [10] of the same molecule?
A: 98 mL/min

Q: What about the CL/F [11] of the same molecule?
A: 109 mL/min

Q: What about the MRT [12] of the same molecule?
A: 17.4 h

Q: What about the MRT [13] of the same molecule?
A: 14.6 h

Q: What about the Vd/F [14] of the same molecule?
A: 105 L

Q: What about the CL renal [15] of the same molecule?
A: 4.98 mL/min

Q: And the dose excreted [16]?
A: 6.37%

Q: And the dose excreted [17]?
A: 6.62%

Q: What about the dose excreted [18] of the same molecule?
A: 4.62%

Q: And the Activity [19]?
A: 0%

Q: And the Activity [20]?
A: 0%

Q: And the Activity [21]?
A: 16.7%

Q: And the AUC(0-inf) [22]?
A: 36.3 ng·h/mL

Q: What about the AUC(0-t) [23] of the same molecule?
A: 763 ng·h/mL

Q: What about the Ratio [24] of the same molecule?
A: 5.4

Q: And the CL/F [25]?
A: 1320 mL/min

Q: And the MRT [26]?
A: 3.2 h

Q: And the Vd/F [27]?
A: 1020 L

Q: And the Vd/F [28]?
A: 1460 L

Q: What about the Vd/F [29] of the same molecule?
A: 914 L

Q: What about the dose excreted [30] of the same molecule?
A: 0.172%

Q: What about the Activity [31] of the same molecule?
A: 0%
